Test results taken from ChEMBL document CHEMBL4028892, “Discovery of a 1-Methyl-3,4-dihydronaphthalene-Based Sphingosine-1-Phosphate (S1P) Receptor Agonist Ceralifimod (ONO-4641). A S1P1 and S1P5 Selective Agonist for the Treatment of Autoimmune Diseases” (J Med Chem, 2017).

What was measured:
Mus musculus [1] = test: Decrease in peripheral lymphocyte levels in po dosed BALB/c mouse at 4 hrs by automated hematology analyzer; format: functional
Outline: (§1)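 Compound given orally to 6-week-old male BALB/c mice. At 4 or 24 h, blood was taken from the abdominal aorta under ether anaesthesia and lymphocytes counted on an automated haematology analyser. Counts expressed as % of the vehicle-group mean; ED50 is the dose lowering counts to 50%. One experiment, five mice.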

[2] = target: Sphingosine 1-phosphate receptor 3 (Homo sapiens, UniProt Q99500); test: Agonist activity at human S1P3 receptor expressed in CHO-K1 cells assessed as increase in S1P-stimulated calcium influx preincubated for 5 mins followed by S1P stimulation measured every 3 secs by fluorescence method; format: cell-based
[3] = target: T1, Sphingosine 1-phosphate receptor 1 (Homo sapiens, UniProt P21453); test: Agonist activity at human S1P1 receptor expressed in CHO-K1 cells assessed as increase in S1P-stimulated calcium influx preincubated for 5 mins followed by S1P stimulation measured every 3 secs by fluorescence method; format: functional, cell-based
Outline: (§2)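 Fura2 Ca2+ assay in CHO-K1 cells stably expressing human S1P1 or S1P3. Cells were loaded with 5 μM Fura2-AM in Ham's F12 (10% FBS, 20 mM HEPES pH 7.4, 2.5 mM probenecid) for 60 min at 37 °C, then washed. After a 30 s baseline, compound was added (0.1 nM–30 μM final, DMSO), then 100 nM S1P 5 min later. Ratio read every 3 s (ex 340/380, em 500 nm). Increase ratio (%) = B/A×100 against the DMSO-well S1P peak; EC50 taken from the concentration series; mean of ≥2 data points.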

Homo sapiens = species: Homo sapiens; test: Selectivity ratio of EC50 for human S1P3 receptor to EC50 for human S1P1 receptor; outline: as §2
[4] = target: T1, Sphingosine 1-phosphate receptor 1; test: Agonist activity at human S1P1 receptor expressed in CHO-K1 cells assessed as inhibition of forskolin-stimulated cAMP accumulation after 30 mins by ELISA; format: functional, cell-based
Mus musculus [5] = test: Decrease in peripheral lymphocyte levels in po dosed BALB/c mouse at 24 hrs by automated hematology analyzer; format: functional; outline: as §1
[6] = target: Sphingosine 1-phosphate receptor 5 (Homo sapiens, UniProt Q9H228); test: Agonist activity at human S1P5 receptor expressed in CHO-K1 cells assessed as inhibition of forskolin-stimulated cAMP accumulation after 30 mins by ELISA; format: functional, cell-based
[7] = Protein binding in mouse serum at 50 to 5000 ng/ml after 10 mins by ultracentrifugation method; format: ADME, cell-free; conditions: read-out: PB
Outline: (§3)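 Serum protein binding measured at compound concentrations of 50, 500 and 5,000 ng/mL. Mean of four binding experiments.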

[8] = Protein binding in cynomolgus monkey serum at 50 to 5000 ng/ml after 10 mins by ultracentrifugation method; format: ADME, cell-free, Macaca fascicularis; conditions: read-out: PB; outline: as §3
[9] = Metabolic stability in cynomolgus monkey liver microsomes assessed as parent compound remaining after 2 hrs by radio-HPLC method; format: ADME, Macaca fascicularis, microsome; conditions: read-out: Stability
Outline: (§4)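 Tritium-labelled compound incubated for 2 h in liver microsomes of each species. Read-out was % of unchanged form remaining; mean of two experiments.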

[10] = Metabolic stability in mouse liver microsomes assessed as parent compound remaining after 2 hrs by radio-HPLC method; format: ADME, microsome; conditions: read-out: Stability; outline: as §4
[11] = Protein binding in Sprague-Dawley rat serum at 50 to 5000 ng/ml after 10 mins by ultracentrifugation method; format: ADME, cell-free; conditions: read-out: PB; outline: as §3
[12] = Protein binding in Lewis rat serum at 50 to 5000 ng/ml after 10 mins by ultracentrifugation method; format: ADME, cell-free; conditions: read-out: PB; outline: as §3
[13] = Metabolic stability in Sprague-Dawley rat liver microsomes assessed as parent compound remaining after 2 hrs by radio-HPLC method; format: ADME, microsome; conditions: read-out: Stability; outline: as §4
[14] = Protein binding in human serum at 50 to 5000 ng/ml after 10 mins by ultracentrifugation method; format: ADME, cell-free; conditions: read-out: PB; outline: as §3
[15] = Metabolic stability in human liver microsomes assessed as parent compound remaining after 2 hrs by radio-HPLC method; format: ADME, microsome; conditions: read-out: Stability; outline: as §4
[16] = target: S1P3 receptor (sphingosine 1-phosphate receptor 3) (Homo sapiens, UniProt Q99500); test: Agonist activity at human S1P3 receptor expressed in CHO-K1 cells assessed as increase in S1P-stimulated calcium influx at 30 uM preincubated for 5 mins followed by S1P stimulation measured every 3 secs by fluorescence method relative to control; format: cell-based; conditions: CHO-K1 cells expressing human S1P3 receptor, read-out: max activation; outline: as §2
Sequence of S1P3 receptor (sphingosine 1-phosphate receptor 3) (Q99500 whole entry): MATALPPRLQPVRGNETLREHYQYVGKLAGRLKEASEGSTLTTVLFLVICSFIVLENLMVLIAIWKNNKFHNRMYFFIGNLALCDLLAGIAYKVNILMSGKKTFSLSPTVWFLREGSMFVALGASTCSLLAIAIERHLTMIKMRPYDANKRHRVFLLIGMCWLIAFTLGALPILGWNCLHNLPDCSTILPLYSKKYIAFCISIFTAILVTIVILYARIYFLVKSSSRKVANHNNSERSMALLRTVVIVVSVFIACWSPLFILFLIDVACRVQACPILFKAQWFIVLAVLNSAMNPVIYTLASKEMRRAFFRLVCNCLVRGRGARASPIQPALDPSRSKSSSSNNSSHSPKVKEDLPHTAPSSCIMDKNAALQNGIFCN

T1 sequence (P21453 whole entry): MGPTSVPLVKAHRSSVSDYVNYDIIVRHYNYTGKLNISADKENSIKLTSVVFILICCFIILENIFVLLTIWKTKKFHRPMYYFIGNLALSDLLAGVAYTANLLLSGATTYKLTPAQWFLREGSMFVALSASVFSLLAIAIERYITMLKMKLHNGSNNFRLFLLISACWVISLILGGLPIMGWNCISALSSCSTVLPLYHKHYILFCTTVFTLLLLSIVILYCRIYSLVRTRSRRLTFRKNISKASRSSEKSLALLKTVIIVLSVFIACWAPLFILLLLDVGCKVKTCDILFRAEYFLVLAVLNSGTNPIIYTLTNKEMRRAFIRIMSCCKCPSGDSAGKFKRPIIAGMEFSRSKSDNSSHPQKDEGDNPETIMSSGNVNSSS
Sequence of Sphingosine 1-phosphate receptor 3 (Q99500 whole entry): as the sequence (Q99500 whole entry) above
Sequence of Sphingosine 1-phosphate receptor 5 (Q9H228 whole entry): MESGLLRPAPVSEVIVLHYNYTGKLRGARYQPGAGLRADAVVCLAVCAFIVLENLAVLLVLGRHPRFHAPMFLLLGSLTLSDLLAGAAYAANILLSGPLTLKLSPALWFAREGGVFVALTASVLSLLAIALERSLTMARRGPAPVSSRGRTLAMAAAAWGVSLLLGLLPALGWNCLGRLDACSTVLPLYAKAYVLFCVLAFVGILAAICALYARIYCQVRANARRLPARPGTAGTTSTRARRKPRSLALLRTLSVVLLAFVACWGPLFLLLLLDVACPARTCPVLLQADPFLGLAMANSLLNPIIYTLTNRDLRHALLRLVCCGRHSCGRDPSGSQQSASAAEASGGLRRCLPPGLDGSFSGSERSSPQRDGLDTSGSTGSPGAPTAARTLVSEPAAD

EC50 [2] [nM] | EC50 [3] [nM] | Ratio EC50 (Homo sapiens) | SMILES | ED50 (Mus musculus [1]) [mg/kg] | also measured
5500 | 1.7 | > 3200 | CC1=C(CN2CC(C(=O)O)C2)CCc2cc(OCCC3CCc4ccccc43)ccc21 (configuration not stated) | > 1 | –
> 30000 | 97 | > 310 | CC1=C(CN2CC(C(=O)O)C2)CCc2cc(OCCC3CCCc4ccccc43)ccc21 (configuration not stated) | – | –
> 30000 | 7.9 | > 3800 | CC1=C(CN2CC(C(=O)O)C2)CCc2cc(OCC3Cc4ccccc4C3)ccc21 | > 1 | –
> 10000 | 54 | > 190 | CC1=C(CN2CC(C(=O)O)C2)CCc2cc(OCc3ccc4ccccc4c3)ccc21 | – | –
> 30000 | 3.5 | > 8600 | CCCCc1ccc(COc2ccc3c(c2)CCC(CN2CC(C(=O)O)C2)=C3C)c(OC)c1 | 0.09 | ED50 (Mus musculus [5]): 0.18 mg/kg
> 30000 | 19 | > 1600 | CC1=C(CN2CC(C(=O)O)C2)CCc2cc(OCC3CCc4ccccc4C3)ccc21 (configuration not stated) | – | –
– | – | 1700 | CC1=C(CN2CC(C(=O)O)C2)CCc2cc(OCCCc3ccccc3)ccc21 | 0.4 | –

The remaining lines, values behind:

SMILES | EC50 [2] [nM] | EC50 [3] [nM] | Ratio EC50 (Homo sapiens) | ED50 (Mus musculus [1]) [mg/kg] | also measured
CCCc1ccc(COc2ccc3c(c2C)CCC(CN2CC(C(=O)O)C2)=C3C)c(OC)c1 | > 30000 | 1.2 | > 25000 | 0.032 | EC50 [4]: 0.072 nM; ED50 (Mus musculus [5]): 0.072 mg/kg; EC50 [6]: 0.98 nM
COc1cc(COc2ccc3c(c2)CCC(CN2CC(C(=O)O)C2)=C3C)ccc1CC(C)C | 4000 | 3 | 1300 | 0.034 | –
CC1=C(CN2CC(C(=O)O)C2)CCc2cc(OCc3ccc(CC(C)C)cc3Cl)ccc21 | > 30000 | 4.5 | > 6700 | 0.19 | –
COc1cc(CC(C)(C)O)ccc1COc1ccc2c(c1)CCC(CN1CC(C(=O)O)C1)=C2C | > 30000 | 6.6 | > 4500 | 0.16 | –
CCCc1ccc(COc2cc3c(cc2C)C(C)=C(CN2CC(C(=O)O)C2)CC3)c(OC)c1 | > 30000 | 540 | > 56 | – | –
[3H]C(C1=C(C)c2ccc(OCc3ccc(CCC)cc3OC)cc2CC1)N1CC(C(=O)O)C1 (configuration not stated) | – | – | – | – | fraction unbound at 10 min [7]: 0.029 to 0.038; fraction unbound at 10 min [8]: 0.027 to 0.029; remaining at 2 h [9]: 94.1%; remaining at 2 h [10]: 93.3%; fraction unbound at 10 min [11]: 0.018 to 0.023; fraction unbound at 10 min [12]: 0.023 to 0.028; remaining at 2 h [13]: 92.6%; fraction unbound at 10 min [14]: 0.029 to 0.032; remaining at 2 h [15]: 95.2%
CCc1ccc(COc2ccc3c(c2)CCC(CN2CC(C(=O)O)C2)=C3C)c(OC)c1 | > 30000 | 0.58 | > 52000 | 0.026 | ED50 (Mus musculus [5]): 0.3 mg/kg
CC1=C(CN2CC(C(=O)O)C2)CCc2cc(OCc3ccc(CC(C)C)cc3)ccc21 | > 30000 | 5 | > 6000 | 0.39 | Emax at 3 s, 30 µM [16]: < 50%
COc1cc(CC(C)C)ccc1COc1ccc2c(c1)CCC(CN1CC(C(=O)O)C1)=C2C | 9300 | 1 | 9300 | 0.0092 | ED50 (Mus musculus [5]): 0.04 mg/kg
CC1=C(CN2CC(C(=O)O)C2)CCc2cc(OCc3ccc(CC(C)C)cc3F)ccc21 | > 30000 | 2.6 | > 12000 | 0.073 | –
CC1=C(CN2CC(C(=O)O)C2)CCc2cc(OCc3ccc(CC(C)C)cc3C)ccc21 | > 30000 | 13 | > 2300 | 0.23 | –
CCCc1cc(OC)c(COc2ccc3c(c2)CCC(CN2CC(C(=O)O)C2)=C3C)cn1 | > 30000 | 57 | > 530 | > 0.1 | –
CCCc1ccc(COc2ccc3c(c2C)CCC(CN2CC(C(=O)O)C2)=C3C)c(OC)n1 | > 30000 | 1.2 | > 25000 | 0.017 | EC50 [4]: 0.19 nM; ED50 (Mus musculus [5]): 0.048 mg/kg; EC50 [6]: 0.92 nM
CCCc1ccc(COc2ccc3c(c2)CCC(CN2CC(C(=O)O)C2)=C3C)c(OC)n1 | 6800 | 0.58 | 12000 | 0.011 | –
COc1cc(C)ccc1COc1ccc2c(c1)CCC(CN1CC(C(=O)O)C1)=C2C | > 30000 | 1.4 | > 21000 | > 0.1 | –
